Rows were chosen to be rich in hits. Some 3% of all compounds tested hit in one or more screens of this group.
Lipid droplet: inhibitors of hepatocyte lipid droplet formation, primary screen, imaging, high-throughput imaging, BODIPY stain; inhibition, % at 6.5 µM; 240,000 compounds, 0.4% hits; AML12 mouse hepatocytes, oleate lipid droplets;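 active = lipid droplet intensity inhibited by at least 50%, with more than 500 cells counted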
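Test system: AML12 hepatocytes (mouse); reagent: oleate loading, 100 µM; dosing: one dose, 6.5 µM compound; incubation: overnight exposure; signal: fluorescence imaging, 20x objective, two fields per well; read-out basis: % inhibition of corrected integrated BODIPY droplet signal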
GRIN3A LBD mod: binders of NR3A ligand-binding domain, primary screen, biophysical, differential scanning fluorimetry, uHTS; Glutamate receptor ionotropic, NMDA 3A (GRIN3A) ligand-binding domain; NR3A LBD differential scanning fluorimetry, Tm shift; 0% = protein alone, 100% = glycine-bound protein; Tm shift relative to glycine control, % at 25 µM; 340,000 compounds, 2.5% hits; AID 1259313, 2017;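 active = melting temperature shift of at least 10% of the positive control shift, at one fixed dose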
GC-A act: GC-A stimulated cGMP production enhancers – HEK293 GC-A cells, cGMP TR-FRET, EC30 ANP, primary screen; Atrial natriuretic peptide receptor 1 (Homo sapiens), P16066; 0% at EC30 ANP, 100% saturating ANP; activation, % at 10 µM; 370,000 compounds, 0.14% hits; AID 1671463, 2021; in the data active = activation above about 40%
GASC-1 inh: inhibitors of GASC-1 histone demethylase, primary screen, biochemical, fluorescence, DELFIA europium | 330,000 compounds, 0.069% hits | Lysine-specific demethylase 4C (Homo sapiens), Q9H3R0 | inhibition, % at 2.35 µM | GST-JMJD2C(1-420) H3K9me3 demethylation | AID 2099, 2009;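 active = more than half of a compound's replicate wells show inhibition beyond 50%, single wells judged on their own value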;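 also: signal counts dimethyl H3K9 product captured on neutravidin plate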
aDG glyco act: activators of alpha-DG glycosylation, primary screen, uHTS, Pro5-aDG cells, AlphaScreen; alpha-DG glycosylation AlphaScreen (IIH6); 0% Pro5, 100% B10-LARGE cell signal; activation, % at 10 µM; 360,000 compounds, 0.22% hits;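 active = activation of at least 8% versus controls, or a plate z-score of at least 8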;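 also: Pro5 are CHO cells carrying HIG-tagged alpha-DG that lacks glycosylation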
NPR2 activator: human GC-B receptor activators, primary screen, HEK293 GC-B cells, cGMP TR-FRET, EC30 CNP | activation, % at 10 µM | Atrial natriuretic peptide receptor 2 (Homo sapiens), P20594 | 370,000 compounds, 0.11% hits | 0% at EC30 CNP, 100% saturating CNP;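 active = activation at 10 µM reaching about 35% in either raw or pattern-adjusted values, limit read from the data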
aDG glyco conf: alpha-DG glycosylation enhancers, retest, confirmation, single concentration, Pro5-aDG cells. AID 651671, 2012. IIH6 AlphaLISA; scaled to LARGE-overexpressing B10 cells as 100%. activation, % at 10 µM (by protocol). shares compounds with aDG glyco act. 600 compounds, 17% hits;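 active = activation of at least 7% in one or more replicates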;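 also: cells exposed to compound for two days before detection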
A number is an active result; . = inactive; / = not tested or not shown; ! = not active in a repeat.

SMILES | Lipid droplet | GRIN3A LBD mod | GC-A act | GASC-1 inh | aDG glyco act | NPR2 activator | aDG glyco conf
CCOC(=O)C1CCN(S(=O)(=O)c2cc(C(=O)N3CCCCC3)ccc2OC)CC1 | . | . | . | . | . | . | /
Cc1cc(C)c(NC(=O)CN2CCN(c3ccccn3)CC2)c(C)c1 | . | . | . | . | . | . | /
CC(C)[C@H](NC(=O)[C@@H](N)Cc1ccccc1)C(=O)N1CCC2CCN(Cc3ccccc3)CC21 (stereo partly specified) | / | / | . | / | / | . | /
CCCc1nc2oc3cc(OC)ccc3c(=O)c2c(=O)n1Cc1ccco1 | . | . | . | . | . | . | /
CCOC(=O)N1CCN(C(=O)c2cc3cc(Cl)ccc3[nH]2)CC1 | . | . | . | . | . | . | /
CC1(C)CC2(C)OCCN2C(=S)N1 (stereo unspecified) | . | . | . | . | 3.3! | . | .
CC(C)(C)C(=O)OCc1ccc(C2=CC(=O)CC(C)(C)C2=O)cc1 | / | / | . | / | . | . | /
CCCCOP(=O)(OCCCC)C1(NS(=O)(=O)c2ccccc2)C=CC(=O)c2ccccc21 (stereo unspecified) | / | . | . | . | 5.9 | . | .
Cc1c(Br)c([N+](=O)[O-])nn1CC(=O)N1CCCc2ccccc21 | . | . | . | . | 4.4 | . | .
COc1ccc(CNCCC(c2ccccc2)c2ccc3c(c2)OCO3)cc1 (stereo unspecified) | / | . | . | . | 3.9 | . | .
COCCNC(=O)c1c(N)[nH]c(C(=O)c2ccc(Br)cc2)c1-c1ccc(Br)cc1 | / | / | . | / | / | . | /
COc1ccc(CCNc2ncnc3c2oc2ccccc23)cc1OC | / | . | / | . | 7.4 | / | .
COc1cc(C#Cc2c(-c3cncn3C)n(C)c3ccc(Br)cc23)cc(OC)c1 | / | . | . | / | 5.0 | . | .
C=CCn1c(O)c(N=Nc2ccccc2)c2ccccc21 | / | . | . | . | . | . | /
COc1ccc(NC(=O)c2cc(-c3cc(F)ccc3OC(C)C)n[nH]2)c(OC)c1 | / | / | . | / | . | . | /
CC(C)(C)NC(=O)COC(=O)c1ccccc1NC(=O)c1ccco1 | . | . | . | . | . | . | /
Cc1cc(C(=O)Nc2ccc(Cl)cc2)n(-c2ccccc2)n1 | . | . | . | . | 2.7 | . | .
COc1cccc(NC(=O)Nc2c(-c3ccc(C)cc3)nc3ncccn23)c1 | / | / | . | / | / | . | /
O=C(O)CSc1nnc(-c2ccccc2O)n1Cc1ccccc1 | / | . | . | . | 83 | . | .
CCCCCCc1nc2ccccc2c(=O)n1NC(=O)c1c(O)c2c(n(CC(C)C)c1=O)CCCC2 | / | . | . | . | 6.3 | . | .
COc1ccc(-c2cc(C3CCN(c4ccc(C(C)=O)cc4[N+](=O)[O-])CC3)[nH]n2)cc1 | / | . | . | . | 10 | . | .
Cc1ccc(S(=O)(=O)N2C=C(c3ccccc3)c3ccccc3-c3ccccc32)cc1 | / | / | . | / | / | . | /
CC(C)C(=O)Nc1ccc(C(=O)Nc2ccc(S(=O)(=O)N3CCOCC3)cc2)cc1 | . | . | / | . | . | / | /
COc1ccc(C)cc1NC(=O)c1nn(-c2ccccc2)cc1OC | . | . | . | . | 2.5 | . | .
CCn1cc(C(=O)NCC(OC)OC)c(=O)c2cc(S(=O)(=O)N3CCOCC3)ccc21 | . | . | . | . | 7.6 | . | .
SMILES | Lipid droplet | GRIN3A LBD mod | GC-A act | GASC-1 inh | aDG glyco act | NPR2 activator | aDG glyco conf
COCCOC(=O)c1c(C)oc2ccc(NS(=O)(=O)c3cccs3)cc12 | . | . | . | . | . | . | /
COc1ccc(NC(=O)C2CC(=O)N=C(N)S2)cc1 (stereo unspecified) | . | . | . | . | 12 | . | .
COc1ccc(-n2cc(COC(=O)NCCc3ccccc3)nn2)cc1 | / | / | . | / | / | . | /
CS(=O)(=O)c1ccc(NC(=O)c2cccc(-n3cnnn3)c2)cc1 | / | . | . | . | . | . | /
c1csc(-c2nc3c4ccccc4c4ccccc4c3[nH]2)c1 | . | 28 | . | . | 5.5 | . | .
O=C1NC(Cc2ccccc2)c2nc3ccc(Cl)cc3c(=O)n2-c2cc3ccccc3cc21 (stereo unspecified) | / | / | . | / | . | . | /
Cc1cccc2cc(C#N)c(SCC(=O)Nc3ccccc3N3CCOCC3)nc12 | . | . | . | . | 4.9 | . | .
CC1=C(C(=O)N2CCOCC2)C(c2c(C)cc(C)cc2C)NC(=S)N1 (stereo unspecified) | . | . | . | . | . | . | /
Brc1cccc(-c2nc3c4ccccc4ccn3c2CC2CCCCC2)c1 | / | / | . | / | 15 | . | 5.8
COc1ccc(OC)c(S(=O)(=O)N2CCC(C(=O)N3CCN(C4CCCCC4)CC3)CC2)c1 | / | / | . | / | / | . | /
CNc1nc(-c2c(C)n(C)c3ccc(OC)cc23)cs1 | . | . | . | . | 3.0 | . | .
CC(C)(C)c1ccc(OCCCNC2CCCC2)cc1 | . | . | . | . | 6.7 | . | .
COc1ccc(CN2CCC(C(=O)Nc3ccc(Oc4cccnc4)cc3)CC2)c(C)c1C | . | . | . | . | 2.2 | . | 4.7
O=C(NCc1ccco1)c1ccc2nc([C@@H]3O[C@H](CO)[C@H](O)[C@H](O)[C@H]3O)[nH]c2c1 | / | / | . | / | . | . | /
COc1ccc(-c2ccc3c(c2)S(=O)(=O)c2cccc(C(=O)NC4CCCCC4)c2C3=O)cc1OC | / | . | / | . | 71 | / | .
COc1ccc(OC)c(/C=C2\SC(=S)N(Cc3cccnc3)C2=O)c1 | . | . | . | . | . | . | /
CN(C)c1nc(-c2cn(CCC#N)c3ccccc23)cs1 | . | . | . | . | 5.1 | . | .
CC(=O)Nc1cccc(NC(=O)CSc2nnc(NC(=O)C3CC3)s2)c1 | . | . | . | . | . | . | /
COc1ccc(S[C@]2(C(=O)N3CCN(c4ncccn4)CC3)CC(=O)N[C@@H]2c2ccc(OC)cc2)cc1 | / | / | . | / | / | . | /
Cc1ccc2nc(-c3ccc(F)cc3)c(CC3CCCCC3)n2c1 | / | / | . | / | 8.8 | . | .
COc1cccc(NC(=O)COC(=O)CCCc2c[nH]c3ccccc23)c1 | / | . | . | . | . | . | /
O=C(CSc1nnc(Cn2nnc3ccccc32)o1)N(Cc1ccc(Cl)cc1)c1ccccc1 | . | . | . | . | 6.4 | . | .

Compound activity (PubChem BioAssay)
